In ChEMBL document CHEMBL3259817, “N-carbamidoyl-4-((3-ethyl-2,4,4-trimethylcyclohexyl)methyl)benzamide enhances staurosporine cytotoxic effects likely inhibiting the protective action of Magmas toward cell apoptosis” (J Med Chem, 2014):
Activity calls are given as the source filed them. The calls are words filed in the database; no cut-off is given here.

Tests used:
[1] = test system: TT; experiment: Effect on total TIM16 protein level in human TT cells at 10 uM after 24 hrs by Western blotting analysis in presence of staurosporine; assay type: functional, cell-based
Method in brief: (§1)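 TT cells treated 24 h with 10 μM compound alone or with 50 nM staurosporine, then lysed in RIPA buffer on ice 30 min and centrifuged; protein by BCA. Lysates run on 10% SDS-PAGE, blotted to nitrocellulose, probed with rabbit anti-Tim 16 (1:1000), HRP anti-rabbit IgG (1:5000), ECL detection; stripped and reprobed for β-actin loading control.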

[2] = test system: TT; experiment: Effect on total TIM16 protein level in human TT cells at 10 uM after 24 hrs by Western blotting analysis; assay type: functional, cell-based; method in brief: as §1
[3] = test system: TT; experiment: Cytotoxicity against human TT cells assessed as reduction in cell viability at 1 to 10 uM after 72 hrs by ATPlite assay; assay type: functional, cell-based
Method in brief: (§2)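 TT or MCF12A cells seeded at 2 × 10^4/well, exposed to compound for 72 h with treatment renewed every 24 h; vehicle control 0.1% DMSO. Viable cell number read by ATPlite luminescence (RLU). Results are mean ± SE percent RLU vs vehicle-treated control from three independent experiments in six replicates.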

[4] = test system: TT; experiment: Potentiation of staurosporine-induced apoptosis in human TT cells assessed as caspase 3/7 activation at 5 to 10 uM after 72 hrs by ATPlite assay relative to control; assay type: functional, cell-based; details: in the assay text read “Caspase-Glo 3/7 assay” for “ATPlite assay”
Method in brief: (§3)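 TT cells (2 × 10^4/well) given 5 or 10 μM compound alone or with 50 nM staurosporine, renewed every 24 h, for 72 h. Caspase 3/7 activity by Caspase-Glo 3/7: reagent added at room temperature, 30 s shake, 1 h incubation, luminescence read. Mean ± SE percent RLU vs vehicle control, three experiments in six replicates.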

[5] = test system: TT; experiment: Induction of apoptosis in human TT cells assessed as caspase 3/7 activation at 1 to 10 uM after 72 hrs by luminescence assay; assay type: functional, cell-based
Method in brief: (§4)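 TT cells (2 × 10^4/well) exposed 72 h to compound, treatment renewed every 24 h; vehicle 0.1% DMSO. Caspase-Glo 3/7 reagent added at room temperature, plates shaken 30 s, incubated 1 h, luminescence (RLU) read. Mean ± SE percent RLU vs vehicle control; three independent experiments in six replicates.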

[6] = test system: TT; experiment: Induction of apoptosis in human TT cells assessed as caspase 3/7 activation at 5 uM after 72 hrs by luminescence assay; assay type: functional, cell-based; method in brief: as §4
[7] = test system: TT; experiment: Potentiation of staurosporine-induced apoptosis in human TT cells assessed as caspase 3/7 activation at 10 uM after 72 hrs by ATPlite assay relative to control; assay type: functional; details: in the assay text read “Caspase-Glo 3/7 assay” for “ATPlite assay”; method in brief: as §3
[8] = test system: TT; experiment: Potentiation of staurosporine-induced cytotoxicity against human TT cells assessed as reduction in cell viability at 5 to 10 uM after 72 hrs by ATPlite assay; assay type: functional, cell-based
Method in brief: (§5)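 Cells seeded at 2 × 10^4/well, given 5 or 10 μM compound alone or combined with 50 nM staurosporine, treatments renewed every 24 h for 72 h; vehicle 0.1% DMSO. ATPlite luminescence (RLU) read-out, expressed as mean ± SE percent of vehicle-treated control; three independent experiments, six replicates each.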

[9] = test system: TT; experiment: Induction of apoptosis in human TT cells assessed as decrease in mitochondrial membrane potential at 10 uM by JC-1 staining-based fluorescence microscopic analysis; assay type: functional, cell-based
Method in brief: (§6)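 TT cells treated with 5 or 10 μM compound, 50 nM staurosporine, or the combination. Mitochondrial membrane potential assessed with JC-1 dye, 30 min at 37 °C, by fluorescence microscopy; red aggregate fluorescence indicates retained potential, green monomer fluorescence a fall in potential.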

[10] = test system: TT; experiment: Potentiation of staurosporine-induced apoptosis in human TT cells assessed as decrease in mitochondrial membrane potential at 10 uM by JC-1 staining-based fluorescence microscopic analysis; assay type: functional, cell-based; method in brief: as §6
[11] = test system: TT; experiment: Potentiation of staurosporine-induced apoptosis in human TT cells assessed as caspase 3/7 activation at 5 uM after 72 hrs by ATPlite assay relative to control; assay type: functional; details: in the assay text read “Caspase-Glo 3/7 assay” for “ATPlite assay”; method in brief: as §3
[12] = test system: TT; experiment: Induction of apoptosis in human TT cells assessed as caspase 3/7 activation at 10 uM after 72 hrs by luminescence assay relative to control; assay type: functional; method in brief: as §4
[13] = test system: TT; experiment: Cytotoxicity against human TT cells assessed as reduction in cell viability at 10 uM after 72 hrs by ATPlite assay relative to control; assay type: functional; method in brief: as §2
[14] = test system: TT; experiment: Cytotoxicity against human TT cells assessed as reduction in cell viability at 5 uM after 72 hrs by ATPlite assay; assay type: functional, cell-based; method in brief: as §2
[15] = Cytotoxicity against human MCF12A cells assessed as reduction in cell viability at 5 to 10 uM after 72 hrs by ATPlite assay; assay type: cell-based; details: mcf-12a; method in brief: as §2
[16] = test system: TT; experiment: Potentiation of staurosporine-induced cytotoxicity against human TT cells assessed as reduction in cell viability at 10 uM after 72 hrs by ATPlite assay relative to control; assay type: functional; method in brief: as §5
[17] = test system: TT; experiment: Potentiation of staurosporine-induced cytotoxicity against human TT cells assessed as reduction in cell viability at 5 uM after 72 hrs by ATPlite assay relative to control; assay type: functional; method in brief: as §5
[18] = Potentiation of staurosporine-induced cytotoxicity against human MCF12A cells assessed as reduction in cell viability at 5 to 10 uM after 72 hrs by ATPlite assay; assay type: cell-based; details: mcf-12a; method in brief: as §5

Row | SMILES | Activity [1] | Activity [2] | Activity [3] | Activity [4] | Activity [5] | Activity [6] | Activity [7] [%] | Activity [8] | Activity [9] | Activity [10] | Activity [11] [%] | Activity [12] [%] | Activity [13] [%] | Activity [14] | Activity [15] | Activity [16] [%] | Activity [17] [%] | Activity [18]
1 | CCC1=C(C)/C(=C/c2ccc(C(=O)NC(N)=O)cc2)CCC1(C)C | inactive | inactive | inactive | inactive | inactive |  |  |  |  |  |  |  |  |  |  |  |  | 
2 | CCC1=C(C)/C(=C/c2ccc(C(=O)O)cc2)CCC1(C)C | inactive | inactive | inactive | inactive | inactive |  |  |  |  |  |  |  |  |  |  |  |  | 
3 | CCC1=C(C)/C(=C/c2ccc(C(N)=O)cc2)CCC1(C)C | inactive | inactive | inactive | inactive | inactive |  |  |  |  |  |  |  |  |  |  |  |  | 
4 | CCC1=C(C)/C(=C/c2ccc(C(=O)NC(=N)N)cc2)CCC1(C)C | inactive | inactive |  |  |  | inactive | 400 | Active | inactive | Active | 40 | 300 | 70 | inactive |  |  |  | 
5 | CCC1C(C)C(Cc2ccc(C(=O)NC(=N)N)cc2)CCC1(C)C (stereo not drawn) | inactive | inactive | inactive |  | inactive |  | 330 |  | Active | Active | 140 |  |  |  | Non-toxic | 20 | 12 | Non-toxic
